Series [1] concerns the target T1, hEag1 channels (Homo sapiens, UniProt O95259).
T1 sequence (O95259 1-989): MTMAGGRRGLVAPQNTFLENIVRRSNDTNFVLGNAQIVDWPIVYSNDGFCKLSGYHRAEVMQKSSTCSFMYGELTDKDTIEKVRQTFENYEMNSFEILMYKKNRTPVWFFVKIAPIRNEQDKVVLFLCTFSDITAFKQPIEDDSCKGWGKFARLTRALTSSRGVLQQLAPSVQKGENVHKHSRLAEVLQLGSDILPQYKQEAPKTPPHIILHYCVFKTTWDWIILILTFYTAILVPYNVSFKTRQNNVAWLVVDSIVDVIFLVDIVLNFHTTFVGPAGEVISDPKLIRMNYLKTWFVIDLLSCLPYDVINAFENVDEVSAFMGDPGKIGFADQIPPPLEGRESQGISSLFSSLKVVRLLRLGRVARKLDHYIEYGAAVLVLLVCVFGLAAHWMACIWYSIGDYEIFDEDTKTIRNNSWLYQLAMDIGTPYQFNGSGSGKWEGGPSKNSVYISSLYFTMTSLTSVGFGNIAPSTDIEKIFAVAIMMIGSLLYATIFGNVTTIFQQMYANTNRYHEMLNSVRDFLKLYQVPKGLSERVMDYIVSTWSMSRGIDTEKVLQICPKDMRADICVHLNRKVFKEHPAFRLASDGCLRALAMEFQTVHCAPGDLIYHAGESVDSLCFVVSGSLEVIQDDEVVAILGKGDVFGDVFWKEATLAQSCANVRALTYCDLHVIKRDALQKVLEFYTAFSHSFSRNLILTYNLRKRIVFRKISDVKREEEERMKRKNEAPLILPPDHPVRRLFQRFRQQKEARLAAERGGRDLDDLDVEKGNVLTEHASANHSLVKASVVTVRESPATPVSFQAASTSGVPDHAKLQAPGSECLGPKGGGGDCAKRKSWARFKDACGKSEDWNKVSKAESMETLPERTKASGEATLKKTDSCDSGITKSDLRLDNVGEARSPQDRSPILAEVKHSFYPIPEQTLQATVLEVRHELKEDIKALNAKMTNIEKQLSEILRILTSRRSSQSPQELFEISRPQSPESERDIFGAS
In words: Outside-out patch recordings of hEag1 currents. In kind it is cell-based. An outline of the steps:
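Outside-out patches from hEag1-expressing cells at room temperature. Successive 6-s recordings at 80 mV; drug applied to the extracellular face for 2.5 s, then removed. Currents were divided point-wise by control traces, and the time course was fitted with a single exponential to give the block or equilibration time constant and the steady-state fraction blocked.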

Series [2] in a line: Ionization: pKa and calculated protonated fractions. In kind it is physicochemical. An outline of the steps: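 Fractions of unprotonated, monoprotonated and diprotonated test compound were calculated from its two pKa values at pH 6.4, 7.4 and 8.4. The diprotonated percentage was 100 × [H+]2 divided by the summed-species denominator. Protonated fractions in the pH 7.4 recording solution were predicted the same way.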

For series [3] the following is noted: ref Fischer et al., 1997, 1998; cited from earlier work.
In series [4] the test system is IRK1 inward rectifier K^+ channels. The note with it: concentrations up to 10 μM; ref Suessbrich et al., 1996; cited from earlier work.
In a further series the target is T2, Kv4.2 (Homo sapiens, UniProt Q9NZV8).
T2 sequence (Q9NZV8 1-630): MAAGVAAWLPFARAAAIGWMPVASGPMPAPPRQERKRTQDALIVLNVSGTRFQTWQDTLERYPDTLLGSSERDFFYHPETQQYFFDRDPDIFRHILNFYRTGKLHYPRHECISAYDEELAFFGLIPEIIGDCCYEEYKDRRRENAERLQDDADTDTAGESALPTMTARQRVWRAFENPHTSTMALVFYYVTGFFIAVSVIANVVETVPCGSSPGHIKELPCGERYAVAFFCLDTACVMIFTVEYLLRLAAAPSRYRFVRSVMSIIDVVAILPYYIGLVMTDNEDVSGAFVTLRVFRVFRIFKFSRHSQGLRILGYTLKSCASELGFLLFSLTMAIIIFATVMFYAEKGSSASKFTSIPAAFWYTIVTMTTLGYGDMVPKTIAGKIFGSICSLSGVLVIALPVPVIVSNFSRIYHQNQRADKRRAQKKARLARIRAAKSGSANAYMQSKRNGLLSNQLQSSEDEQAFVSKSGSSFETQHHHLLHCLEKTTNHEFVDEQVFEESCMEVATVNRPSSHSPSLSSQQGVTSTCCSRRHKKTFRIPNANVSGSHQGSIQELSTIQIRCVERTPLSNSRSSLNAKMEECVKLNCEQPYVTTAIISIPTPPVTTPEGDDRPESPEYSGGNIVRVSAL
In words: Kv4.2 channels. In kind it is cell-based. As to conditions: concentrations up to 10 μM, unpublished data.

Series [5] deals with T1, hEag1 channels. Description: Inside-out patch recordings of hEag1 currents. As to conditions: for rate of block: inside-out, 500 nM astemizole. Format: cell-based. In outline:
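Inside-out patches from hEag1-expressing cells at room temperature. Pipette: 145 NaCl, 5 KCl, 3 CaCl2, 1 MgCl2, 10 HEPES/NaOH pH 7.4. Successive 6-s pulses at 80 mV with drug applied for 2.5 s. Current ratios to preapplication traces were fitted with a single exponential to give the block time constant.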

The target in series [6] is T1, hEag1 channels. In words: Cell-attached patch recordings of hEag1 currents, drug in bath. Format: cell-based. As to conditions: 140 mM external K+, 60 mV. In outline: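 hEag1-expressing cells grown 24–72 h on poly-L-lysine-coated coverslips; cell-attached patches at room temperature. Bath held 140 mM K+; pipette held control external solution (160 NaCl, 2.5 KCl, 2 CaCl2, 1 MgCl2, 10 HEPES, pH 7.4) without glucose. 1-s steps to 60 mV from −70 mV were recorded before, during and after washout of bath-applied drug.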

Series [7] has as its system Eag-like channels 2 (hELK2). As to conditions: ref Becchetti et al., 2002; cited from earlier work.
The next series has as its system breast cancer cells. The note with it: ref Ouadid-Ahidouch et al., 2001; cited from earlier work.
A further series has as its system Kv1.1. As to conditions: concentrations up to 10 μM; ref Suessbrich et al., 1996; cited from earlier work.

For `COc1ccc(CCN2CCC(Nc3nc4ccccc4n3Cc3ccc(F)cc3)CC2)cc1` [astemizole], the “time constant of block (equilibration of neutral drug) in outside-out patches” value at hEag1 channels [1] (bath pH 6.0, pipette pH 7.4) came out at 1.7 s. The “rate of the equilibration process across the membrane” value at hEag1 channels [1] (outside-out, bath pH 6.0) stood at 0.6 s⁻¹. Further, the “Diprotonated form, percentile contribution” value in series [2] (pH 6.4, calculated) is given as 13.6%; in series [2] (pH 7.4, calculated), 1.4%; in [2] (pH 8.4, calculated) it was 0.1%. The “Monoprotonated form, percentile contribution” value in series [2] (pH 6.4, calculated) is 85.7%; in [2] (pH 7.4, calculated) it was 91.3%; in series [2] (pH 8.4, calculated) it was 55.7%. The “Unprotonated form, percentile contribution” value in [2] (pH 6.4, calculated) is 0.7%; in [2] (pH 7.4, calculated) it was 7.3%; in [2] (pH 8.4, calculated) it was 44.2%. Moreover, the predicted protonated fraction in series [2] (pH 7.4 recording solution) is on record as 93%. Moreover, the “pK a1” value in [3] is listed as 5.6. For the same molecule, the “pK a2” value in [3] is given as 8.5. Also, the effect on current result (in [4]; on Kv4.2; with Kv1.1) was “no significant effects” in each case. In addition, the “time constant of block in inside-out patches” value at hEag1 channels [5] (bath pH 6.0, pipette pH 7.4, 80 mV) was found to be 387 ms. The “reversal of block on 2-s washout during the depolarization” value at hEag1 channels [5] (inside-out patches) is reported as “did not recover”. Further, the results for the rate of block at hEag1 channels [5] (pHint 6.4) and on hEag1 channels [5] (pHint 7.4) were 6.7 ± 2 s⁻¹ and 2.8 ± 0.2 s⁻¹, respectively. The “block of channels in cell-attached patches by bath application” value at hEag1 channels [6] was “blocked”. Also, the sensitivity to astemizole result in [7] is “not sensitive”. In addition, in the series with breast cancer cells, the “effect on proliferation rate” value was “significant reduction”.

(Values after paper PMC2233905 (The Journal of General Physiology, 2004).)
